Assay results: ChEMBL document CHEMBL1208778, “Synthesis and anti-cancer activity of chalcone linked imidazolones” (2010)
The source made the active and inactive calls. The rule behind the calls is not given here.

Experiments:
[1] = Growth inhibition of human RPMI8266 cells; assay type: functional
Summary of the method: (§1)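 Five-dose testing was run within the NCI (Bethesda) in vitro Anticancer Screen Program on a panel of 53 human tumour cell lines from nine cancer types. Growth inhibition is reported as GI50.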

[2] = system: K562; assay: Growth inhibition of human K562 cells; assay type: functional; summary of the method: as §1
[3] = system: A549; assay: Growth inhibition of human A549 cells; assay type: functional; summary of the method: as §1
[4] = system: EKVX; assay: Growth inhibition of human EKVX cells; assay type: functional; summary of the method: as §1
[5] = system: HOP-62; assay: Growth inhibition of human HOP62 cells; assay type: functional; summary of the method: as §1
[6] = system: HOP-92; assay: Growth inhibition of human HOP92 cells; assay type: functional; summary of the method: as §1
[7] = system: NCI-H226; assay: Growth inhibition of human NCI-H226 cells; assay type: functional; summary of the method: as §1
[8] = system: NCI-H23; assay: Growth inhibition of human NCI-H23 cells; assay type: functional; summary of the method: as §1
[9] = system: NCI-H322M; assay: Growth inhibition of human NCI-H322M cells; assay type: functional; summary of the method: as §1
[10] = system: NCI-H460; assay: Growth inhibition of human NCI-H460 cells; assay type: functional; summary of the method: as §1
[11] = system: NCI-H522; assay: Growth inhibition of human NCI-H522 cells; assay type: functional; summary of the method: as §1
[12] = system: COLO 205; assay: Growth inhibition of human COLO205 cells; assay type: functional; summary of the method: as §1
[13] = system: HCC 2998; assay: Growth inhibition of human HCC2998 cells; assay type: functional; summary of the method: as §1
[14] = system: HCT-116; assay: Growth inhibition of human HCT116 cells; assay type: functional; summary of the method: as §1
[15] = system: HCT-15; assay: Growth inhibition of human HCT15 cells; assay type: functional; summary of the method: as §1
[16] = system: HT-29; assay: Growth inhibition of human HT-29 cells; assay type: functional; summary of the method: as §1
[17] = system: KM12; assay: Growth inhibition of human KM12 cells; assay type: functional; summary of the method: as §1
[18] = system: SW-620; assay: Growth inhibition of human SW620 cells; assay type: functional
Summary of the method: (§2)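 Compounds that passed a preliminary screen were tested at five doses in the NCI (Bethesda) in vitro Anticancer Screen Program against a 53-line human tumour panel spanning leukemia, lung, colon, CNS, melanoma, ovarian, renal, prostate and breast. Growth inhibition is reported as GI50.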

[19] = system: SF-268; assay: Growth inhibition of human SF268 cells; assay type: functional; summary of the method: as §1
[20] = system: SF-295; assay: Growth inhibition of human SF295 cells; assay type: functional; summary of the method: as §1
[21] = system: SF-539; assay: Growth inhibition of human SF539 cells; assay type: functional; summary of the method: as §1
[22] = system: SNB-19; assay: Growth inhibition of human SNB19 cells; assay type: functional; summary of the method: as §2
[23] = system: SNB-75; assay: Growth inhibition of human SNB75 cells; assay type: functional; summary of the method: as §2
[24] = system: U-251; assay: Growth inhibition of human U251 cells; assay type: functional; summary of the method: as §2
[25] = system: A498; assay: Growth inhibition of human A498 cells; assay type: functional; summary of the method: as §1
[26] = system: 786-0; assay: Growth inhibition of human 786-0 cells; assay type: functional; summary of the method: as §1
[27] = system: ACHN; assay: Growth inhibition of human ACHN cells; assay type: functional; summary of the method: as §1
[28] = system: CAKI-1; assay: Growth inhibition of human Caki1 cells; assay type: functional; summary of the method: as §1
[29] = system: RXF 393; assay: Growth inhibition of human RXF393 cells; assay type: functional; summary of the method: as §1
[30] = system: SN12C; assay: Growth inhibition of human SN12C cells; assay type: functional; summary of the method: as §2
[31] = system: TK-10; assay: Growth inhibition of human TK10 cells; assay type: functional; summary of the method: as §2
[32] = system: UO-31; assay: Growth inhibition of human UO31 cells; assay type: functional; summary of the method: as §2
[33] = system: PC-3; assay: Growth inhibition of human PC3 cells; assay type: functional; summary of the method: as §1
[34] = system: OVCAR-3; assay: Growth inhibition of human OVCAR-3 cells; assay type: functional; summary of the method: as §1
[35] = system: OVCAR-4; assay: Growth inhibition of human OVCAR4 cells; assay type: functional; summary of the method: as §1
[36] = system: OVCAR-5; assay: Growth inhibition of human OVCAR5 cells; assay type: functional; summary of the method: as §1
[37] = system: OVCAR-8; assay: Growth inhibition of human OVCAR8 cells; assay type: functional; summary of the method: as §1
[38] = system: NCI/ADR-RES; assay: Growth inhibition of human NCI/ADR-RES cells; assay type: functional; summary of the method: as §1
[39] = system: SK-OV-3; assay: Growth inhibition of human SKOV3 cells; assay type: functional; summary of the method: as §2
[40] = system: MCF7; assay: Growth inhibition of human MCF7 cells; assay type: functional; summary of the method: as §1
[41] = system: MDA-MB-231; assay: Growth inhibition of human MDA-MB-231 cells; assay type: functional; summary of the method: as §1
[42] = Growth inhibition of human Hs 578T cells; assay type: functional; summary of the method: as §1
[43] = system: BT-549; assay: Growth inhibition of human BT549 cells; assay type: functional; summary of the method: as §1
[44] = system: T47D; assay: Growth inhibition of human T47D cells; assay type: functional; summary of the method: as §2
[45] = system: LOX IMVI; assay: Growth inhibition of human LOXIMVI cells; assay type: functional; summary of the method: as §1
[46] = system: Malme-3M; assay: Growth inhibition of human MALME-3M cells; assay type: functional; summary of the method: as §1
[47] = system: M14; assay: Growth inhibition of human M14 cells; assay type: functional; summary of the method: as §1
[48] = system: MDA-MB-435; assay: Growth inhibition of human MDA-MB-435 cells; assay type: functional; summary of the method: as §1
[49] = system: SK-MEL-2; assay: Growth inhibition of human SK-MEL-2 cells; assay type: functional; summary of the method: as §1
[50] = system: SK-MEL-28; assay: Growth inhibition of human SK-MEL-28 cells; assay type: functional; summary of the method: as §1
[51] = system: SK-MEL-5; assay: Growth inhibition of human SK-MEL-5 cells; assay type: functional; summary of the method: as §1
[52] = system: UACC-257; assay: Growth inhibition of human UACC257 cells; assay type: functional; summary of the method: as §2
[53] = system: UACC-62; assay: Growth inhibition of human UACC62 cells; assay type: functional; summary of the method: as §2
[54] = system: MCF7; assay: Cell cycle arrest in human MCF7 cells assessed as accumulation at G0 phase at 10 uM after 24 hrs by FACS analysis; assay type: functional
Summary of the method: (§3)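 MCF-7 breast carcinoma cells were exposed to 10 µM test compound for 24 h, with DMSO as the vehicle control. Cell-cycle distribution was read by FACS as the percentage of cells in G0, G1, S and G2/M.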

[55] = system: MCF7; assay: Cell cycle arrest in human MCF7 cells assessed as accumulation at G1 phase at 10 uM after 24 hrs by FACS analysis; assay type: functional; summary of the method: as §3
[56] = system: MCF7; assay: Cell cycle arrest in human MCF7 cells assessed as accumulation at S phase at 10 uM after 24 hrs by FACS analysis; assay type: functional; summary of the method: as §3
[57] = system: MCF7; assay: Cell cycle arrest in human MCF7 cells assessed as accumulation at G2/M phase at 10 uM after 24 hrs by FACS analysis; assay type: functional; summary of the method: as §3
[58] = system: MCF7; assay: Cell cycle arrest in human MCF7 cells assessed as accumulation at G0 phase at 30 uM after 24 hrs by FACS analysis; assay type: functional
Summary of the method: (§4)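 MCF-7 cells were treated at 30 µM for 24 h alongside a DMSO control. Fractions in G0, G1, S and G2/M phases were measured by FACS, and values are means of three experiments.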

[59] = system: MCF7; assay: Cell cycle arrest in human MCF7 cells assessed as accumulation at G1 phase at 30 uM after 24 hrs by FACS analysis; assay type: functional; summary of the method: as §4
[60] = system: MCF7; assay: Cell cycle arrest in human MCF7 cells assessed as accumulation at S phase at 30 uM after 24 hrs by FACS analysis; assay type: functional; summary of the method: as §4
[61] = system: MCF7; assay: Cell cycle arrest in human MCF7 cells assessed as accumulation at G2/M phase at 30 uM after 24 hrs by FACS analysis; assay type: functional; summary of the method: as §4
[62] = system: MCF7; assay: Induction of apoptosis in human MCF7 cells assessed as decrease in procaspase 7 level at 30 uM after 24 hrs by Western blot analysis; assay type: functional, cell-based
Summary of the method: (§5)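 MCF-7 breast carcinoma cells were exposed to 30 µM compound for 24 h, with CA-4 as positive control. Cell lysates were then immunoblotted with antibodies to procaspase-7 and cleavage-specific PARP, using β-actin as loading control.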

[63] = system: MCF7; assay: Induction of apoptosis in human MCF7 cells assessed as […] in PARP cleavage at 30 uM after 24 hrs by Western blot analysis; assay type: functional, cell-based; summary of the method: as §5

`COc1cc(/C=C/C(=O)c2cccc(-n3cc(-c4ccc(Cl)cc4)[nH]c3=O)c2)ccc1O` gave a GI50 [1] of 1.33 µM, a GI50 [2] of 1.42 µM and a GI50 [3] of 6.78 µM. The GI50 [4] was 9.61 µM, the GI50 [5] was 2.84 µM and the GI50 [6] was 1.26 µM. It also gave a GI50 [7] of 2.77 µM, a GI50 [8] of 3.18 µM and a GI50 [9] of 4.58 µM. It also gave a GI50 [10] of 3.9 µM, a GI50 [11] of 2.36 µM and a GI50 [12] of 3.4 µM. For the same compound, the GI50 [13] was 1.85 µM, the GI50 [14] was 1.46 µM and the GI50 [15] was 1.8 µM. It also gave a GI50 [16] of 2.97 µM, a GI50 [17] of 1.48 µM and a GI50 [18] of 2 µM. It also gave a GI50 [19] of 2.5 µM, a GI50 [20] of 10.5 µM and a GI50 [21] of 1.78 µM. It also gave a GI50 [22] of 3.17 µM, a GI50 [23] of 2.75 µM and a GI50 [24] of 2.23 µM. It also gave a GI50 [25] of 2.82 µM, a GI50 [26] of 2.07 µM and a GI50 [27] of 2.19 µM. The GI50 [28] was 2.64 µM, the GI50 [29] was 6.4 µM and the GI50 [30] was 2.87 µM. It also gave a GI50 [31] of 4.67 µM, a GI50 [32] of 1.67 µM and a GI50 [33] of 1.95 µM. It also gave a GI50 [34] of 1.56 µM, a GI50 [35] of 4.64 µM and a GI50 [36] of 2 µM. The GI50 [37] was 4.18 µM, the GI50 [38] was 2.28 µM and the GI50 [39] was 3.19 µM. For the same compound, the GI50 [40] was 2.3 µM, the GI50 [41] was 3.87 µM and the GI50 [42] was 4.67 µM. For the same compound, the GI50 [43] was 2.52 µM, the GI50 [44] was 3.09 µM and the GI50 [45] was 1.63 µM. For the same compound, the GI50 [46] was 3.06 µM, the GI50 [47] was 2.86 µM and the GI50 [48] was 2.25 µM. The GI50 [49] was 3.66 µM, the GI50 [50] was 2.06 µM and the GI50 [51] was 1.8 µM. It also gave a GI50 [52] of 8.69 µM, a GI50 [53] of 2.74 µM and an Activity [54] of 3.56%. For the same compound, the Activity [55] was 46.69%, the Activity [56] was 18.1% and the Activity [57] was 31.65%. The Activity [58] was 32.89%, the Activity [59] was 50.61% and the Activity [60] was 6.17%. The Activity [61] was 10.35%, the Activity [62] was “Active” and the Activity [63] was “Active”.
